Compound activity (PubChem BioAssay)
Sampled rows, rich in hits. Any-hit rate of the full collection: about 3%.
NPY-Y1 PAM-ag: human NPY-Y1 potentiation or agonism, primary screen; 0.37% of 220,000 active; activation, % at 3.6 µM; AID 1304; P25929; NPY-Y1 expressing cells, potentiator/agonist activation; in the data active means activation above about 33%, passing the limit was not always enough;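 further: cells stimulated with NPY at EC10 then isoproterenol at EC100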
NPY-Y2 antag: antagonists of human neuropeptide Y receptor Y2. P49146. NPY-Y2 expressing cells, antagonist mode. inhibition, % at 2.7 µM. 0.99% of 140,000 active; in the data active means inhibition above about 17%
Hsp70 act: Hsp70 transcriptional activation, primary screen. activation, % at 10 µM. HeLa Hsp70 promoter luciferase reporter, luminescence; scaled: vehicle 0, proteasome-inhibitor control 100%. 0.04% of 200,000 active;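 active means activation above the mean across all tested compounds plus 3 SD, cutoff set per campaign, cut at about 5.5% in these data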
NPY Y1 blocker: blocks the human neuropeptide Y Y1 receptor; HEK293-CNG Y1 cells, membrane potential fluorescence; NPY at EC95, then isoproterenol; inhibition, % at 3.6 µM; 1% of 200,000 active; AID 1040;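 active means inhibition above the campaign mean inhibition of all tested compounds plus 3 SD, cut at about 20% in these data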
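Material: HEK293 cells co-expressing NPY Y1 receptor and cyclic-nucleotide gated channel. Timing: compound incubation 1 h at room temperature, readout 45 min post-stimulation. Signal: fluorescence, membrane potential probe.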
Wee1 stabilizer: blocks degradation of human Wee1 kinase; P30291; HeLa Luc-Wee1K328M stability, luciferase luminescence; 100% = proteasome inhibitor MG132 effect; reporter increase, % at 5 µM; 1.2% of 220,000 active;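 active means activation above the mean of all tested compounds plus 3 SD, set per screening run, cut at about 8.8% in these data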;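 further: cells exposed to compound for 20 h before luminescence read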
Target sequence (P30291 whole entry K328M): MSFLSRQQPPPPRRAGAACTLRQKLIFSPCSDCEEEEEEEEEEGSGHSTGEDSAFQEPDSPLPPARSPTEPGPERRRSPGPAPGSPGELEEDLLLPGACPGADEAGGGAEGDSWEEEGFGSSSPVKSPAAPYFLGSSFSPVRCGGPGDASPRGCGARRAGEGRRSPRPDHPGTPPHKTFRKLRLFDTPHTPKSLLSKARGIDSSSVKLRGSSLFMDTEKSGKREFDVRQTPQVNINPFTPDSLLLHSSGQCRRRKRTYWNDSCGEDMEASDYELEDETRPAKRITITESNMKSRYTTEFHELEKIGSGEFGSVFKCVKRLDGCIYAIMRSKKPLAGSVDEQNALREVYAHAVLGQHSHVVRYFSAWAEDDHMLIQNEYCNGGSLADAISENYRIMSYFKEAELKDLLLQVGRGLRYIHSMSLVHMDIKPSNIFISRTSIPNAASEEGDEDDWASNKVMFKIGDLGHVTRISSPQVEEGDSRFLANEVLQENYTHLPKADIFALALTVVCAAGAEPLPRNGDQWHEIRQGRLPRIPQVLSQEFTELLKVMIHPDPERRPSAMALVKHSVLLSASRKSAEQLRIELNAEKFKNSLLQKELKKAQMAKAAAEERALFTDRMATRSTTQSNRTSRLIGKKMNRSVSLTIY
NPY2 pot ag: human NPY-Y2 potentiation or agonism, primary screen | P49146 | cells expressing NPY-Y2, potentiator/agonist read-out | activation, % at 3.6 µM | 0.45% of 220,000 active; in the data active means activation above about 27%;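 further: cells stimulated with NPY near EC25 plus isoproterenol at EC100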
NPY-Y1 antag ct: antagonizes human NPY-Y1, counter-screen to NPY-Y2 antagonists; shares compounds with NPY-Y2 antag; cell-based NPY-Y1 antagonism counterscreen; inhibition, % at 3.6 µM; 19% of 710 active; in the data active means inhibition above about 20%;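 further: cells challenged with NPY then isoproterenol with cAMP sensed through a CNG channel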
NPY2 antag conf: confirmation of human neuropeptide Y receptor Y2 antagonists; AID 1257; shares compounds with NPY-Y2 antag; 32% of 710 active; HEK293 NPY-Y2 CNG channel, membrane potential fluorescence; inhibition, % at 2.8 µM;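 active means mean inhibition of triplicate wells above the hit cutoff set in the primary screen, cut at about 17% in these data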
Each line names hits and unclear results; the compound was inactive in the other large screens (follow-up assays come after a bar, where shown); ! = repeats disagree.

C=CCn1c(C(C)NC(=O)c2cccs2)n[nH]c1=S (stereo not given)	none
O=C(NCCc1c[nH]c2ccccc12)c1cnccn1	none (no result: NPY-Y2 antag)
CC(C)(C)n1nnnc1C(c1cccnc1)N(Cc1ccccc1)Cc1ccco1 (stereo not given)	NPY-Y2 antag 18 | NPY-Y1 antag ct inactive | NPY2 antag conf inactive
Fc1ccc(-c2csc3[n+]2CCS3)cc1	none
COc1ccc(C(=O)NC(CC(C)C)C(=O)O)cc1OC (stereo not given)	none
Cn1c(=O)c2c(ncn2CCC(=O)N/N=C/c2ccncc2)n(C)c1=O	none (no result: NPY-Y2 antag, Hsp70 act, NPY Y1 blocker)
CO/N=C(/CS(=O)Cc1ccc(Cl)cc1)c1ccc(Cl)cc1 (stereo not given)	NPY-Y2 antag 18 | NPY-Y1 antag ct inactive | NPY2 antag conf inactive
N=c1c(C(=O)NC2CCCC2)cc2c(=O)n3ccccc3nc2n1C1CCCC1	none
CSc1nnc(CCCCCCCCc2nnc(SC)o2)o1	none (no result: NPY-Y2 antag, Hsp70 act, NPY Y1 blocker)
Cc1ccc(C(=O)CSc2nnc(COc3cc(C)cc(C)c3)o2)cc1	NPY-Y2 antag 21 | NPY-Y1 antag ct inactive | NPY2 antag conf 20
N#Cc1nc(Cc2ccccc2)oc1N1CCC(Cc2ccccc2)CC1	none
COc1c(F)c(F)c(C(=O)Nc2ccc(N3CCN(C(C)=O)CC3)c(Cl)c2)c(F)c1F	none
COC(=O)c1ccc(OC)c(CSc2nnc(-c3ccc(C(C)(C)C)cc3)o2)c1	none
CCCC(=O)Nc1ccc(C(=O)n2ccc(C)n2)cc1	none (no result: NPY-Y2 antag)
CCNc1cc(Cl)nc(SC)n1	NPY-Y2 antag 25 | NPY-Y1 antag ct inactive | NPY2 antag conf inactive
COc1ccc2cc3cc(C(=O)Nc4ccccc4N4CCN(C)CC4)oc3nc2c1	NPY-Y2 antag 18 | NPY-Y1 antag ct inactive | NPY2 antag conf inactive
COc1cccc(C2C(C(N)=O)=C(C)Nc3nc(-c4ccccc4Cl)nn32)c1 (stereo not given)	NPY-Y2 antag 20 | NPY-Y1 antag ct inactive | NPY2 antag conf inactive
O=C(c1cc2sccc2n1Cc1ccccc1)N1CCc2ccccc21	NPY-Y2 antag 20 | NPY-Y1 antag ct inactive | NPY2 antag conf inactive
CCOC(=O)N(NC(=O)C(O)(C(C)C)C(C)C)c1ccccc1	none (no result: NPY-Y2 antag)
CCOC(=O)c1ccccc1NC(=O)Cn1c(-c2nonc2N)nc2ccccc21	NPY-Y2 antag 35 | NPY-Y1 antag ct 23 | NPY2 antag conf 30
O=C(Nc1ccccc1)OCc1cc(-c2ccccc2Cl)on1	NPY-Y2 antag 22 | NPY-Y1 antag ct inactive | NPY2 antag conf 18
Cc1ccc(C(=O)Cn2nc(C)c([N+](=O)[O-])c2C)c(C)c1	none (no result: NPY-Y2 antag)
Cc1cc2ncn(C(=O)c3c(-c4ccccc4)noc3C)c2cc1C	NPY-Y2 antag 20 | NPY-Y1 antag ct inactive | NPY2 antag conf inactive
CS(=O)(=O)N(CC(O)CON=C1c2ccccc2-c2ccccc21)c1ccc(F)cc1 (stereo not given)	none
COc1ccccc1OCCCCN1CCN(C(c2ccccc2)c2ccccc2)CC1	NPY-Y2 antag 20 | NPY-Y1 antag ct inactive | NPY2 antag conf 25
CC(=O)Nc1ccc(S(=O)(=O)N2CCN(c3cc(C)nc4ccccc34)CC2)cc1	none
O=C(O)CC1COc2ccccc2N1C(=O)c1ccccc1Cl (stereo not given)	none (no result: NPY-Y2 antag)
CC1(C)CC2CC(C)(CN2C(=O)COc2cccc3ccccc23)C1 (stereo not given)	NPY-Y2 antag 17 | NPY-Y1 antag ct inactive | NPY2 antag conf inactive
CCOC(=O)c1[nH]c(C)c(C(=O)NCc2ccc(C)cc2)c1C	none
O=C(O)CC12CC3CC(C1)CC(n1ncc(NCc4ccccc4Cl)c(Cl)c1=O)(C3)C2	none (no result: NPY-Y2 antag, Hsp70 act, NPY Y1 blocker)
COc1ccc(-c2cc(C(F)(F)F)n3nc(C(=O)N4CCCCC4)cc3n2)cc1	none
Cc1[nH]c2ccccc2c1/C=N\NC(=O)CNc1ccc2c(c1)OCO2	none
O=C(O)COc1ccccc1/C=N/NC(=O)c1cccc(S(=O)(=O)N2CCOCC2)c1	none (no result: NPY-Y2 antag)
CCCCCCCCCCCCCCCC[n+]1cccc2ccccc21	none
Cc1nc2c3ccccc3nc(SCC(=O)N3CC(C)CC(C)C3)n2n1 (stereo not given)	none
CC(=O)Nc1ccc(Oc2nc(C)cc(C)n2)cc1	none
Cc1ccc(C2NC(=NCc3ccccc3)Nc3nc(C)cc(=O)n32)cc1 (stereo not given)	none (no result: NPY-Y2 antag, Hsp70 act, NPY Y1 blocker)
CCOc1ccc(C(CC(=O)O)NC(=O)c2sc3ccccc3c2Cl)cc1 (stereo not given)	NPY-Y2 antag 19 | NPY-Y1 antag ct 22 | NPY2 antag conf 28
Cc1ccc(N(CC(=O)NCc2ccccc2Cl)S(=O)(=O)c2cccs2)cc1	NPY-Y2 antag 22 | NPY-Y1 antag ct inactive | NPY2 antag conf inactive
O=C(COC(=O)COc1ccc(Cl)cc1)Nc1ccc(N2CCOCC2)cc1	none (no result: NPY-Y2 antag)
Cc1cc(Cl)ccc1OCCCC(=O)N1CCCc2ccccc21	NPY-Y2 antag 27 | NPY-Y1 antag ct 23 | NPY2 antag conf 40
CCCCNC(=O)CN1C(=O)C(CC)Oc2ccc(Cl)cc21 (stereo not given)	NPY-Y2 antag 22 | NPY-Y1 antag ct inactive | NPY2 antag conf inactive
Cc1ccc(OCCN2C(=O)S/C(=C\c3ccc(C)o3)C2=O)cc1	NPY-Y2 antag 17 | NPY-Y1 antag ct inactive | NPY2 antag conf inactive
Cc1nc2c3ccccc3nc(SCC(=O)c3ccc(Cl)cc3)n2n1	NPY-Y2 antag 27 | NPY-Y1 antag ct 21 | NPY2 antag conf inactive
Cc1cccc(OC2(c3ccccc3)OC(=O)c3ccccc32)c1C (stereo not given)	none
CCCn1c(NCc2cc(OC)ccc2OC)nc2ccccc21	none
COc1ccc(C2=C(CN(C)C)C(c3ccccc3)c3ccccc3O2)cc1 (stereo not given)	NPY-Y2 antag 18!, NPY Y1 blocker 23! | NPY-Y1 antag ct 25 | NPY2 antag conf 34
O=C1OC(c2ccccc2)=C/C1=C/N1CCOCC1	none
CCC(C)C(NC(=O)c1ccc(Cl)cc1)C(=O)Nc1cccnc1 (stereo not given)	none (no result: NPY-Y2 antag)
Cc1cc(C)c(NC(=O)COC(=O)CSc2ccc(Br)cc2C)c(C)c1	NPY-Y2 antag 18 | NPY-Y1 antag ct inactive | NPY2 antag conf inactive
Brc1ccc(CSc2nnc(-c3ccccn3)n2Cc2ccco2)cc1	NPY-Y2 antag 24 | NPY-Y1 antag ct inactive | NPY2 antag conf 26
Cc1ccc(SCCNC(=O)/C=C/c2ccc(Cl)cc2)cc1	NPY-Y2 antag 19 | NPY-Y1 antag ct 29 | NPY2 antag conf 39
Cc1cc(Cl)c(OCCCNCc2ccccc2)c(Br)c1	NPY-Y2 antag 18 | NPY-Y1 antag ct inactive | NPY2 antag conf 23
Cc1ccc(C(=O)/C=C\C(=O)c2ccc(C)cc2)cc1	NPY-Y2 antag 20 | NPY-Y1 antag ct 45 | NPY2 antag conf 111
Cc1ccc(OCC(=O)Nc2ccc3c(c2)OCCO3)cc1C	none (no result: NPY-Y2 antag)
NNC(=O)Cn1c(SCc2ccccc2)nc2ccccc21	NPY-Y2 antag 22 | NPY-Y1 antag ct inactive | NPY2 antag conf inactive
Cc1ccc(NC(=O)CSc2nnc(/N=C/N(C)C)s2)cc1	none (no result: NPY-Y2 antag)
